One assay has as its target Carbonic anhydrase 9 (Homo sapiens, UniProt Q16790). Put plainly: Inhibition of recombinant human carbonic anhydrase 9 incubated 15 mins prior to testing by CO2 hydration based stopped-flow assay.
The target in another assay is Carbonic anhydrase 1 (Homo sapiens, UniProt P00915). Put plainly: Inhibition of recombinant human carbonic anhydrase 1 incubated 6 h prior to testing by CO2 hydration based stopped-flow assay.
The target in the next assay is Carbonic anhydrase 2 (Homo sapiens, UniProt P00918). Description: Inhibition of recombinant human carbonic anhydrase 2 incubated 6 h prior to testing by CO2 hydration based stopped-flow assay.
For assay [1], the target named is T1, Carbonic anhydrase 12 (Homo sapiens, UniProt O43570). Description: Inhibition of recombinant human carbonic anhydrase 12 incubated 6 h prior to testing by CO2 hydration based stopped-flow assay.
T1 sequence (O43570 whole entry): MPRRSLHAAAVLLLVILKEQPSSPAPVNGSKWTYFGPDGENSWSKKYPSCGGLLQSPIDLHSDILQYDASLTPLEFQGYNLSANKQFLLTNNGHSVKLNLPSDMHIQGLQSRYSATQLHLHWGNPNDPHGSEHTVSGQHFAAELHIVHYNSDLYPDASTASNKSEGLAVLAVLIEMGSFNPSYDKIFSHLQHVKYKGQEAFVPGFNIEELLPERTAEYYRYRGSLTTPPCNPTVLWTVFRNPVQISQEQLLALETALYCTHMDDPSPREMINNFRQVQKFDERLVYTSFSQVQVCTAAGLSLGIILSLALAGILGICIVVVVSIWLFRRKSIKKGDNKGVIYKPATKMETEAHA
The target in assay [2] is T1, Carbonic anhydrase 12. Description: Inhibition of recombinant human carbonic anhydrase 12 incubated 15 mins prior to testing by CO2 hydration based stopped-flow assay.
The subject of assay [3] is PC-3. Put plainly: Cytotoxicity against human PC3 cells assessed as cell viability at 30 uM after 48 hrs under normoxic conditions by MTT assay relative to control. Format: functional. The following applies: PC-3, 48 h, read-out: Activity. In a few lines:
(§1)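 PC3 human prostate cancer cells incubated 48 h with compound at a range of concentrations, under normoxia or under hypoxia (1% O2). Viability is expressed relative to control, with significance tested against control at p < 0.05, 0.01 and 0.001.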

For assay [4], the system named is PC-3. Description: Cytotoxicity against human PC3 cells assessed as cell viability at 30 uM after 48 hrs under hypoxic conditions by MTT assay relative to control. Conditions: PC-3, 48 h, read-out: Activity. The assay is classed as functional. A digest of the protocol:
as §1

The subject of assay [5] is MDA-MB-231. Description: Cytotoxicity against human MDA-MB-231 cells assessed as reduction in cell viability at 1 to 300 uM after 48 hrs under hypoxic conditions by MTT assay. Format: functional, cell-based. A general note: Tetrazolium assays rely on reduction of a dye to a coloured formazan, in cell work by metabolically active cells.
Assay [6] deals with MDA-MB-231. Description: Cytotoxicity against human MDA-MB-231 cells assessed as reduction in cell viability at 30 uM after 48 hrs under normoxic conditions by MTT assay relative to control. Format: functional.
Assay [7] deals with PC-3. Put plainly: Cytotoxicity against human PC3 cells assessed as reduction in cell viability at 1 to 300 uM after 48 hrs under normoxic conditions by MTT assay. Format: functional, cell-based. In a few lines:
as §1

In assay [8] the test system is PC-3. Description: Cytotoxicity against human PC3 cells assessed as reduction in cell viability at 1 to 300 uM after 48 hrs under hypoxic conditions by MTT assay. The assay is classed as functional, cell-based. In a few lines:
as §1

The test system of assay [9] is MDA-MB-231. Put plainly: Cytotoxicity against human MDA-MB-231 cells assessed as reduction in cell viability at 1 to 300 uM after 48 hrs under normoxic conditions by MTT assay. Format: functional, cell-based.
In assay [10] the test system is PC-3. Description: Cytotoxicity against human PC3 cells assessed as cell viability at higher concentration after 48 hrs under normoxic conditions by MTT assay relative to control. Format: functional. A digest of the protocol:
as §1

Assay [11] concerns PC-3. Put plainly: Cytotoxicity against human PC3 cells assessed as cell viability at 100 to 300 uM after 48 hrs under hypoxic conditions by MTT assay relative to control. The assay is classed as functional. In a few lines:
as §1

The test system of assay [12] is MDA-MB-231. Description: Cytotoxicity against human MDA-MB-231 cells assessed as reduction in cell viability at 300 uM after 48 hrs under hypoxic conditions by MTT assay relative to control. The assay is classed as functional.
Assay [13] deals with PC-3. Put plainly: Cytotoxicity against human PC3 cells assessed as cell viability at 300 uM after 48 hrs under normoxic conditions by MTT assay relative to control. The assay is classed as functional. Conditions: PC-3, 48 h, read-out: Activity. In a few lines: as §1
Assay [14] concerns PC-3. Description: Cytotoxicity against human PC3 cells assessed as cell viability at 300 uM after 48 hrs under hypoxic conditions by MTT assay relative to control. The assay is classed as functional. Conditions: PC-3, 48 h, read-out: Activity. In a few lines:
as §1

For assay [15], the system named is MDA-MB-231. Description: Cytotoxicity against human MDA-MB-231 cells assessed as reduction in cell viability at 300 uM after 48 hrs under normoxic conditions by MTT assay relative to control. Format: functional.
In assay [16] the test system is MDA-MB-231. Put plainly: Cytotoxicity against human MDA-MB-231 cells assessed as reduction in cell viability at 30 uM after 48 hrs under hypoxic conditions by MTT assay relative to control. The assay is classed as functional.

pKi: −log10 of the molar value. Calls of active or inactive are those of the source. The calls are words filed in the database; no cut-off is given here. Bounds are passed on as bounds.

Chain of Carbonic anhydrase 1 (P00915 whole entry): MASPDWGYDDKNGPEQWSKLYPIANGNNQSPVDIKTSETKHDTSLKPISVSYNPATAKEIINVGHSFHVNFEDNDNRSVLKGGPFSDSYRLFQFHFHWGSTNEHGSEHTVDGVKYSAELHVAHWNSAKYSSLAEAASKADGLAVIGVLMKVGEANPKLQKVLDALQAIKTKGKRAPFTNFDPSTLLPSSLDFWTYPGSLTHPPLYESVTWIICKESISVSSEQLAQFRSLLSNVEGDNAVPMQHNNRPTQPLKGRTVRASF

With `Cn1c(=O)ccc2ccccc21`, the pKi on Carbonic anhydrase 9 was 7.35; at Carbonic anhydrase 1 it was less than 5.00; on Carbonic anhydrase 2, less than 5.00; at Carbonic anhydrase 12 [1] it was 7.08.

For `Cc1ccc2[se]c(=O)ccc2c1`, the pKi at Carbonic anhydrase 9 is 7.25; at Carbonic anhydrase 12 [2] it was 8.12; on Carbonic anhydrase 1, less than 5.00; at Carbonic anhydrase 2 it was less than 5.00.

With `Oc1ccc2ccccc2n1`, the pKi on Carbonic anhydrase 1 and at Carbonic anhydrase 2 was less than 5.00 throughout.

`Cc1ccc2[nH]c(=O)ccc2c1`: the values for the pKi at Carbonic anhydrase 9, at Carbonic anhydrase 1 and on Carbonic anhydrase 2 were 6.91, less than 5.00 and less than 5.00, respectively.

On to `S=c1ccc2ccccc2[se]1`, for which the pKi at Carbonic anhydrase 9 is 7.40; at Carbonic anhydrase 1, less than 5.00; on Carbonic anhydrase 2 it was less than 5.00.

On to `Cc1ccc2[se]c(=S)ccc2c1`, for which the values for the pKi at Carbonic anhydrase 9, on Carbonic anhydrase 1 and at Carbonic anhydrase 2 were 7.22, less than 5.00 and less than 5.00, respectively. The viability at 30 µM in the assay with PC-3 [3] was 51%; in the assay on PC-3 [4] it was 79%. For the same compound, the outcome with MDA-MB-231 [5] was inactive. The Activity in the assay on MDA-MB-231 [6] is listed as 61%.

Regarding `[Se]=c1ccc2ccccc2[nH]1`, the values for the pKi at Carbonic anhydrase 9, on Carbonic anhydrase 1 and at Carbonic anhydrase 2 were 7.26, less than 5.00 and less than 5.00, respectively. Further, the result in the assay with PC-3 [7], with PC-3 [8], in the assay with MDA-MB-231 [9] and in the assay on MDA-MB-231 [5] was inactive.

For `O=c1ccc2ccccc2[te]1`, the pKi at Carbonic anhydrase 9 was 7.23; on Carbonic anhydrase 12 [2] it was 8.09; at Carbonic anhydrase 1 it was less than 5.00; at Carbonic anhydrase 2, less than 5.00. For the same compound, the results for the viability at 30 µM with PC-3 [3] and in the assay with PC-3 [4] were 54% and 71%, respectively. Besides, the Activity with PC-3 [10] is 19%; in the assay on PC-3 [11] it was 38%; in the assay on MDA-MB-231 [12], 22%; in the assay on MDA-MB-231 [6] it was 15.9%.

As for `O=c1ccc2cccc(F)c2[nH]1`, the pKi at Carbonic anhydrase 9 was 7.23; on Carbonic anhydrase 1, less than 5.00; on Carbonic anhydrase 2 it was less than 5.00.

`O=c1ccc2cccc(Cl)c2[nH]1`: the pKi at Carbonic anhydrase 9 is 7.64; at Carbonic anhydrase 1, less than 5.00; at Carbonic anhydrase 2, less than 5.00.

For the compound `O=c1ccc2ccccc2[se]1`, the negative logarithm of the Ki (pKi) at Carbonic anhydrase 9 is 7.58; at Carbonic anhydrase 1, less than 5.00; at Carbonic anhydrase 2, less than 5.00. Also, the viability at 300 µM in the assay on PC-3 [13] and in the assay on PC-3 [14] was 68% in each case. The Activity in the assay with MDA-MB-231 [15] is reported as 28%; with MDA-MB-231 [16], more than 50%; in the assay on MDA-MB-231 [12], 90%.

For `O=c1ccc2cccc(Br)c2[nH]1`, the negative-log Ki (pKi) on Carbonic anhydrase 9 is 7.63; on Carbonic anhydrase 1, less than 5.00; at Carbonic anhydrase 2, less than 5.00.

On to `Cn1c(=[Se])ccc2ccccc21`, for which the negative-log Ki (pKi) at Carbonic anhydrase 9 is 6.76; on Carbonic anhydrase 12 [2], 7.06; at Carbonic anhydrase 1, less than 5.00; on Carbonic anhydrase 2 it was less than 5.00.

A word on the pKi: it is the negative decadic logarithm of the Ki, by convention in mol/L.

These data come from ChEMBL document CHEMBL4196237, “Heterocoumarins Are Selective Carbonic Anhydrase IX and XII Inhibitors with Cytotoxic Effects against Cancer Cells Lines” (ACS Med Chem Lett, 2018).
